According to ChEMBL document CHEMBL1151472, “In vitro interactions between tacrolimus and azoles against Candida albicans determined by different methods” (2008):
Values after ≈ are worked out from the molar mass of the structure shown.

What was measured:
Assay type in all cases: functional
Candida albicans [1] = test: Antimicrobial activity against azole-resistant Candida albicans isolate CA16 after 48 hrs by broth microdilution method; conditions: isolate CA16, 48 h
Outline: (§1)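 CLSI M27-A2 broth microdilution was run in RPMI 1640 (pH 7.0, 2% dextrose, 0.165 M MOPS). Inoculum was 2.5 × 10^3 CFU/ml, incubated 35°C for 48 h without shaking. Plates were read visually (0–5 scale) and at OD 492 nm. MIC80 = lowest concentration giving an 80% absorbance decrease vs drug-free control. Triplicate.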

Candida albicans [2] = test: Antimicrobial activity against azole-susceptible Candida albicans isolate CA14 co-treated with calcineurin signaling inhibitor tacrolimus after 48 hrs by microdilution checkerboard technique; conditions: isolate CA14, 48 h
Outline: (§2)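 Checkerboard microdilution in MOPS-buffered RPMI 1640 (pH 7.0, 2% dextrose) with 2.5 × 10^3 CFU/ml for 48 h at 35°C. Final FK506 was 0.002–0.125 μg/ml. Azole finals were FLC 0.125–128 μg/ml, and ITR and VRC 0.008–8 μg/ml. MIC80 is an 80% OD492 decrease vs drug-free control. Interaction was scored by FICI (synergy ≤0.5, antagonism >4) and by ΔE from triplicates.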

Candida albicans [3] = test: Antimicrobial activity against azole-susceptible Candida albicans isolate CA8 after 48 hrs by broth microdilution method; conditions: isolate CA8, 48 h; outline: as §1
Candida albicans [4] = test: Antimicrobial activity against azole-susceptible Candida albicans isolate CA12 co-treated with calcineurin signaling inhibitor tacrolimus after 48 hrs by microdilution checkerboard technique; conditions: isolate CA12, 48 h; outline: as §2
Candida albicans [5] = test: Antimicrobial activity against azole-susceptible Candida albicans isolate CA14 assessed as log reduction in colony count at 1 ug/ml co-treated with calcineurin signaling inhibitor tacrolimus after 48 hrs by time killing test
Outline: (§3)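 Time-kill was started at 10^5 CFU/ml, with 10 μg/ml FLC or 1 μg/ml ITR or VRC, alone or with 0.016 μg/ml FK506, and DMSO <1%, at 35°C. At 0, 6, 12, 24 and 48 h, aliquots were serially diluted and plated on Sabouraud agar, then counted after 48 h at 35°C. Triplicate means.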

Candida albicans [6] = test: Antimicrobial activity against azole-susceptible Candida albicans isolate CA129 co-treated with calcineurin signaling inhibitor tacrolimus after 48 hrs by microdilution checkerboard technique; conditions: isolate CA129, 48 h; outline: as §2
Candida albicans [7] = test: Antimicrobial activity against azole-resistant Candida albicans isolate CA137 after 48 hrs by broth microdilution method; conditions: isolate CA137, 48 h; outline: as §1
Candida albicans [8] = test: Antimicrobial activity against azole-resistant Candida albicans isolate CA10 assessed as log reduction in colony count at 1 ug/ml co-treated with calcineurin signaling inhibitor tacrolimus after 48 hrs by time killing test; outline: as §3
Candida albicans [9] = test: Antimicrobial activity against azole-resistant Candida albicans isolate CA10 after 48 hrs by broth microdilution method; conditions: isolate CA10, 48 h
Outline: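 Broth microdilution per CLSI M27-A2 in RPMI 1640 (pH 7.0, 2% dextrose, 0.165 M MOPS), final inoculum 2.5 × 10^3 CFU/ml; 35°C without shaking for 48 h. Read visually (0–5 scale) and by OD 492 nm; MIC80 = lowest concentration giving 80% drop in absorbance versus drug-free control. Triplicate.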

Candida albicans [10] = test: Antimicrobial activity against azole-susceptible Candida albicans isolate CA12 after 48 hrs by broth microdilution method; conditions: isolate CA12, 48 h; outline: as §1
Candida albicans [11] = test: Antimicrobial activity against azole-resistant Candida albicans isolate CA135 after 48 hrs by broth microdilution method; conditions: isolate CA135, 48 h; outline: as §1
Candida albicans [12] = test: Antimicrobial activity against azole-susceptible Candida albicans isolate CA5 after 48 hrs by broth microdilution method; conditions: isolate CA5, 48 h; outline: as §1
Candida albicans [13] = test: Antimicrobial activity against azole-resistant Candida albicans isolate CA10 assessed as log reduction in colony count at 1 ug/ml co-treated with calcineurin signaling inhibitor tacrolimus after 48 hrs by XTT assay
Outline: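 Same time-kill setup (10^5 CFU/ml start, azole ± 0.016 μg/ml FK506, 35°C). At each time point, aliquots were mixed 1:1 with XTT (0.5 g/liter in Ringer's lactate) plus 10 μM menadione final. Incubation was in the dark for up to 2 h at 35°C, then formazan was read at 492 nm. OD was converted to CFU via a standard curve (Y = 4.2610x + 4.2087). Triplicate.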

Candida albicans [14] = test: Antimicrobial activity against azole-susceptible Candida albicans isolate CA5 co-treated with calcineurin signaling inhibitor tacrolimus after 48 hrs by microdilution checkerboard technique; conditions: isolate CA5, 48 h; outline: as §2
Candida albicans [15] = test: Antimicrobial activity against azole-susceptible Candida albicans isolate CA8 co-treated with calcineurin signaling inhibitor tacrolimus after 48 hrs by microdilution checkerboard technique; conditions: isolate CA8, 48 h; outline: as §2
Candida albicans [16] = test: Antimicrobial activity against azole-resistant Candida albicans isolate CA137 cotreated with calcineurin signaling inhibitor Tacrolimus after 48 hrs by microdilution checkerboard technique; conditions: isolate CA137, 48 h; outline: as §2
Candida albicans [17] = test: Antimicrobial activity against azole-susceptible Candida albicans isolate CA129 after 48 hrs by broth microdilution method; conditions: isolate CA129, 48 h; outline: as §1
Candida albicans [18] = test: Antimicrobial activity against azole-resistant Candida albicans isolate CA10 co-treated with calcineurin signaling inhibitor tacrolimus after 48 hrs by microdilution checkerboard technique; conditions: isolate CA10, 48 h; outline: as §2
Candida albicans [19] = test: Antimicrobial activity against azole-resistant Candida albicans isolate CA15 cotreated with calcineurin signaling inhibitor Tacrolimus after 48 hrs by microdilution checkerboard technique; conditions: isolate CA15, 48 h; outline: as §2
Candida albicans [20] = test: Antimicrobial activity against azole-resistant Candida albicans isolate CA16 cotreated with calcineurin signaling inhibitor Tacrolimus after 48 hrs by microdilution checkerboard technique; conditions: isolate CA16, 48 h; outline: as §2
Candida albicans [21] = test: Antimicrobial activity against azole-resistant Candida albicans isolate CA15 after 48 hrs by broth microdilution method; conditions: isolate CA15, 48 h; outline: as §1
Candida albicans [22] = test: Antimicrobial activity against azole-susceptible Candida albicans isolate CA14 after 48 hrs by broth microdilution method; conditions: isolate CA14, 48 h; outline: as §1
Candida albicans [23] = test: Antimicrobial activity against azole-resistant Candida albicans isolate CA135 cotreated with calcineurin signaling inhibitor Tacrolimus after 48 hrs by microdilution checkerboard technique; conditions: isolate CA135, 48 h; outline: as §2
Candida albicans [24] = test: Antimicrobial activity against azole-susceptible Candida albicans isolate CA14 assessed as log reduction in colony count at 1 ug/ml co-treated with calcineurin signaling inhibitor tacrolimus after 48 hrs by XTT assay
Outline: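 Time-kill assay starting at 10^5 CFU/ml with azole 1 μg/ml plus FK506 0.016 μg/ml at 35°C, with a drug-free control and DMSO <1%. At 48 h, a 100 μl aliquot was mixed with XTT-menadione (XTT 0.5 g/liter in Ringer's lactate, menadione 10 μM final) and incubated in the dark up to 2 h at 35°C. A492 was converted to CFU by standard curve (Y = 4.2610x + 4.2087).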

SMILES | MIC (Candida albicans [1]) | MIC (Candida albicans [2]) | MIC (Candida albicans [3]) | MIC (Candida albicans [4]) | Activity (Candida albicans [5]) | MIC (Candida albicans [6]) | MIC (Candida albicans [7]) | Activity (Candida albicans [8]) | MIC (Candida albicans [9]) | MIC (Candida albicans [10]) | MIC (Candida albicans [11]) | MIC (Candida albicans [12]) | Activity (Candida albicans [13]) | MIC (Candida albicans [14]) | MIC (Candida albicans [15]) | MIC (Candida albicans [16]) | MIC (Candida albicans [17]) | MIC (Candida albicans [18]) | MIC (Candida albicans [19]) | MIC (Candida albicans [20]) | also measured
C[C@@H](c1ncncc1F)[C@](O)(Cn1cncn1)c1ccc(F)cc1F [VORICONAZOLE] | 8 µg/mL (≈ 22.9 µM) | 0.008 µg/mL | 0.008 µg/mL (≈ 0.0229 µM) | 0.016 µg/mL | 1.49 | 0.008 µg/mL | 8 µg/mL (≈ 22.9 µM) | 2.15 | 64 µg/mL (≈ 183 µM) | 0.031 µg/mL (≈ 0.0887 µM) | 8 µg/mL (≈ 22.9 µM) | 0.016 µg/mL (≈ 0.0458 µM) | 2.26 | 0.016 µg/mL | 0.016 µg/mL | 0.008 µg/mL | 0.016 µg/mL (≈ 0.0458 µM) | 0.008 µg/mL | 0.008 µg/mL | 0.008 µg/mL | MIC (Candida albicans [21]): 8 µg/mL (≈ 22.9 µM); MIC (Candida albicans [22]): 0.008 µg/mL (≈ 0.0229 µM); MIC (Candida albicans [23]): 0.016 µg/mL
CCC(C)n1ncn(-c2ccc(N3CCN(c4ccc(OCC5COC(Cn6cncn6)(c6ccc(Cl)cc6Cl)O5)cc4)CC3)cc2)c1=O (configuration not stated) [ITRACONAZOLE] | 32 µg/mL (≈ 45.3 µM) | 0.031 µg/mL | 0.016 µg/mL (≈ 0.0227 µM) | 0.031 µg/mL | 2.13 | 0.031 µg/mL | 16 µg/mL (≈ 22.7 µM) | 2.12 | 128 µg/mL (≈ 181 µM) | 0.063 µg/mL (≈ 0.0893 µM) | 16 µg/mL (≈ 22.7 µM) | 0.031 µg/mL (≈ 0.0439 µM) | 2.46 | 0.031 µg/mL | 0.008 µg/mL | 0.063 µg/mL | 0.063 µg/mL (≈ 0.0893 µM) | 0.031 µg/mL | 0.063 µg/mL | 0.016 µg/mL | Activity (Candida albicans [24]): 1.4; MIC (Candida albicans [21]): 32 µg/mL (≈ 45.3 µM); MIC (Candida albicans [22]): 0.063 µg/mL (≈ 0.0893 µM); MIC (Candida albicans [23]): 0.016 µg/mL
